Data from ChEMBL document CHEMBL1154688, “Selective Kv1.5 blockers: development of (R)-1-(methylsulfonylamino)-3-[2-(4-methoxyphenyl)ethyl]-4-(4-methoxyphenyl)-2-imidazolidinone (KVI-020/WYE-160020) as a potential treatment for atrial arrhythmia” (J Med Chem, 2009).
Converted amounts (≈) assume the structure as drawn.

Columns and labels:
[1] = molecular target: Potassium voltage-gated channel subfamily A member 5 (Homo sapiens, UniProt P22460); assay: Inhibition of human Kv1.5 expressed in CHO cells by patch-clamp technique; type: cell-based
In short: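 Human Kv1.5 stably expressed in CHO cells. IC50 was determined by automated patch clamp on the IonWorks platform.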

[2] = molecular target: Voltage-gated inwardly rectifying potassium channel KCNH2 (Homo sapiens, UniProt Q12809); assay: Inhibition of human ERG by patch-clamp technique
[3] = Aqueous solubility at pH 7.4 by direct UV method; type: physicochemical; conditions: aqueous medium
In short: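 Solubility measured in pH 7.4 buffer with direct UV read-out.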

[4] = Metabolic stability in human liver microsomes assessed as half life; type: ADME, Microsome
In short: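 Test compound at 1 μM incubated with 1 mg/mL male beagle dog or male human liver microsomal protein. Half-life was determined from compound loss.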

CYP3A4 = CYP3A4 (Homo sapiens, UniProt P08684); assay: Inhibition of CYP3A4 at 3 uM by fluorescent method; type: ADME
In short: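 CYP3A4 inhibition measured by a fluorescent method.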

CYP3A4, sequence (P08684 whole entry): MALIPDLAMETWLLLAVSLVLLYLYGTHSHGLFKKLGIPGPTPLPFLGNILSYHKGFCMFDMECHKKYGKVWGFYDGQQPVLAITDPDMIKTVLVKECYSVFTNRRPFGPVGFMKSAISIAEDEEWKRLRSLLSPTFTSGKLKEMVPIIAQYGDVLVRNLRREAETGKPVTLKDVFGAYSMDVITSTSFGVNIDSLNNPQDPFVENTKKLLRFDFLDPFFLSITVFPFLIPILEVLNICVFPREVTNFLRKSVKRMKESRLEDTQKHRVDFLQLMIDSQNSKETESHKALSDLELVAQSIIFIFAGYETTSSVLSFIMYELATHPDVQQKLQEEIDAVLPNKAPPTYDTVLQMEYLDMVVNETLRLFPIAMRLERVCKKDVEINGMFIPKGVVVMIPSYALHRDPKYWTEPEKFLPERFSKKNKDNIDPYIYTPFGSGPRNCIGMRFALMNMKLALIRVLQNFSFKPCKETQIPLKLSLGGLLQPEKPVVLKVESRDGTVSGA
Potassium voltage-gated channel subfamily A member 5, sequence (P22460 whole entry): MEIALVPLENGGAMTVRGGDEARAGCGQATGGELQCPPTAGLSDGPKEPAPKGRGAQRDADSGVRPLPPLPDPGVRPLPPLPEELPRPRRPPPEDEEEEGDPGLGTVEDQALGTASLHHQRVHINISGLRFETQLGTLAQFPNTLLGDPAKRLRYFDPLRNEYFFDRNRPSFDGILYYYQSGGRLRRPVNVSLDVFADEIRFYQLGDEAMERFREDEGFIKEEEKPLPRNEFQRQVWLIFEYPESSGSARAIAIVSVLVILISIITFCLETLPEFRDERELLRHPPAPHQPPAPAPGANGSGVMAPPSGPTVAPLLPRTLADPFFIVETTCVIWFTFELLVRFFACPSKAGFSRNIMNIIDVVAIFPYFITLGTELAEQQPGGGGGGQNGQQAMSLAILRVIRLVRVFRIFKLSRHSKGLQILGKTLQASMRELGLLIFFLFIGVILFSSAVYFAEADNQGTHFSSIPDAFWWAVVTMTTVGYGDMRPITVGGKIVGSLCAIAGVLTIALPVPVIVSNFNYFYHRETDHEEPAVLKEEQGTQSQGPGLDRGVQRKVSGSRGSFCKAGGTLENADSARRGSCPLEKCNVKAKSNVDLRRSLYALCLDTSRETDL
Voltage-gated inwardly rectifying potassium channel KCNH2, sequence (Q12809 whole entry): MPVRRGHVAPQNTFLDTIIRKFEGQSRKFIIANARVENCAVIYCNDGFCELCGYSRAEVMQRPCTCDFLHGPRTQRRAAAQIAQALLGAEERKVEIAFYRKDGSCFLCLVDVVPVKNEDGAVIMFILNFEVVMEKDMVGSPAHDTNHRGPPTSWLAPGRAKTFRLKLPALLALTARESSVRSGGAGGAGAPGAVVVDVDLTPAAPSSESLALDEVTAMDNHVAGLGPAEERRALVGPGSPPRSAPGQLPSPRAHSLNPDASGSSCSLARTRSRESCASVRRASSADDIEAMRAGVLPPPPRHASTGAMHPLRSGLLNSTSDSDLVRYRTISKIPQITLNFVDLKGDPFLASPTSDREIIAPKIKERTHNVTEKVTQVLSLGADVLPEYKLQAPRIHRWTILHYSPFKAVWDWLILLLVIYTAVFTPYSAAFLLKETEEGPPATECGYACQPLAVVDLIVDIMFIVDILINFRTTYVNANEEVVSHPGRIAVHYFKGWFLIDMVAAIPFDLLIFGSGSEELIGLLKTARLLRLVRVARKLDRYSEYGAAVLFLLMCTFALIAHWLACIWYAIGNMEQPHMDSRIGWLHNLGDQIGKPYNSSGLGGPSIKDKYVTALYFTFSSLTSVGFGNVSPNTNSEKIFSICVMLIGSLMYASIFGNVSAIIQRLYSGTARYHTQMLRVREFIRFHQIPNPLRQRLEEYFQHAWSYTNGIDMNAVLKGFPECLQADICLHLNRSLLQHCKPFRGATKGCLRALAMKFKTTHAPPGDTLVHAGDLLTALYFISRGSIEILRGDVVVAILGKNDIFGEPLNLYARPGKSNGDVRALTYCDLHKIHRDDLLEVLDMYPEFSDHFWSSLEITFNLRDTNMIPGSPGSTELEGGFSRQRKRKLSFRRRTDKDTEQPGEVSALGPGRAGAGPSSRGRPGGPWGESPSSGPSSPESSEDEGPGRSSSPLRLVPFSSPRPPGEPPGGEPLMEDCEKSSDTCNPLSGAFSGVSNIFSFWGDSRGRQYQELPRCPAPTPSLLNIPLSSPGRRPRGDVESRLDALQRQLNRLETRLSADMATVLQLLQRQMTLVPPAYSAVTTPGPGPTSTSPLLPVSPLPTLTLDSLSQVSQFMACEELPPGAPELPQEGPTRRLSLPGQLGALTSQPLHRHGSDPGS

IC50 [1]	solubility [3]	half-life [4]	inhibition at 3 µM (CYP3A4)	Structure (SMILES)	IC50 [2]
0.25 µM	13 µg/mL (≈ 28.4 µM)	30 min	67%	COc1ccc(CCN2C(=O)N(NS(C)(=O)=O)CC2c2ccc(C(F)(F)F)cc2)cc1 (stereo not drawn)	9.1 µM
0.24 µM	26 µg/mL (≈ 58.1 µM)	30 min	53%	COc1ccc(CCN2C(=O)N(NS(C)(=O)=O)CC2c2ccc(OC(C)C)cc2)cc1 (stereo not drawn)	17 µM
7.45 µM	100 µg/mL (≈ 216 µM)	30 min	50%	COCCOc1ccc(C2CN(NS(C)(=O)=O)C(=O)N2CCc2ccc(OC)cc2)cc1 (stereo not drawn)	
0.24 µM	42 µg/mL (≈ 104 µM)	18 min	58%	COc1ccc(CCN2C(=O)N(NS(C)(=O)=O)CC2c2ccc(C)cc2)cc1 (stereo not drawn)	11.2 µM
0.52 µM	4 µg/mL (≈ 8.45 µM)	15 min	53%	COc1ccc([C@H]2CN(NS(C)(=O)=O)C(=O)N2CCc2ccc(OC(F)(F)F)cc2)cc1	5.6 µM
0.16 µM	1 µg/mL (≈ 2.33 µM)	30 min	78%	COc1ccc(CCN2C(=O)N(NS(C)(=O)=O)CC2c2ccc(C3CC3)cc2)cc1 (stereo not drawn)	8.4 µM
0.1 µM	18 µg/mL (≈ 41.5 µM)	29 min	84%	COc1ccc(CCCN2C(=O)N(NS(C)(=O)=O)C[C@@H]2c2ccc(OC)cc2)cc1	14.1 µM
0.2 µM	4 µg/mL (≈ 9.44 µM)	30 min	27%	COc1ccc(CCN2C(=O)N(NS(C)(=O)=O)CC2c2ccc(Cl)cc2)cc1 (stereo not drawn)	
0.61 µM	17 µg/mL (≈ 40.7 µM)	13 min	77%	COc1ccc(CCN2C(=O)N(NS(C)(=O)=O)CC2c2ccc(C)c(C)c2)cc1 (stereo not drawn)	15.8 µM
